Published values pooled from the literature.
Target: Tyrosine-protein kinase ZAP-70 (ZAP70, Homo sapiens, UniProt P43403)
Sequence (P43403 1-619, as in one of the studies): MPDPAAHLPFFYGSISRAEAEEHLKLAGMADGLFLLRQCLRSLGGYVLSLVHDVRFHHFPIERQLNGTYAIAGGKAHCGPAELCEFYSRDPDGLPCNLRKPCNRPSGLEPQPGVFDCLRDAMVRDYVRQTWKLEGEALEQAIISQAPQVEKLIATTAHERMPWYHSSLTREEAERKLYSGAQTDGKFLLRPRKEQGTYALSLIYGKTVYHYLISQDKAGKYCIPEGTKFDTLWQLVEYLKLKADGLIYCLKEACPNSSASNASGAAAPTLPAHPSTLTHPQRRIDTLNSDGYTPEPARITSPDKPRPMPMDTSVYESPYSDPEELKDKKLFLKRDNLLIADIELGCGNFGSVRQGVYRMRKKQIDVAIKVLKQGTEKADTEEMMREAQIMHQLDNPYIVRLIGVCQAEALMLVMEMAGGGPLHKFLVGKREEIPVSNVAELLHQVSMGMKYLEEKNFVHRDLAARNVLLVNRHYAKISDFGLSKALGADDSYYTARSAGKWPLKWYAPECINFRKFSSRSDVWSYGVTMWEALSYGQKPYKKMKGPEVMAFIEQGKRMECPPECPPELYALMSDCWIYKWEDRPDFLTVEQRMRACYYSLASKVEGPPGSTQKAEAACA

assay | conditions | measurement | result | SMILES
enzyme activity, inhibitor | 1 µM | inhibition | 8% | CC#CC(=O)N1CCC[C@H]1c1nc(-c2ccc(C(=O)Nc3ccccn3)cc2)c2c(N)nccn12
binding | 1 µM | remaining binding | 65% | CN1CCN(C(=O)c2ccc(NC(=O)Nc3ccc(N(C)c4ccnc(Nc5ccc(CS(C)(=O)=O)cc5)n4)cc3)cc2)CC1
enzyme activity, inhibitor | 1 µM | inhibition | 2% | C=CC(=O)N1CCC([C@@H]2CCNc3c(C(N)=O)c(-c4ccc(Oc5ccccc5)cc4)nn32)CC1
binding | 1 µM | remaining binding | 100% | Cc1ccc(NC(=O)c2ccnc(C(F)(F)F)c2)cc1-c1cc(OCCO)nc(N2CCOCC2)c1
cell-free assay, competition with immobilised ligand | 25 µM | remaining binding | 91% | N#Cc1ccc(NC(=O)Nc2ccccc2)cc1
binding | 1 µM | remaining binding | 88% | COc1ccc2oc(-c3ccc4nc(N)oc4c3)c/c(=N\c3ccccc3NC(=O)CCN)c2c1
cell-free assay | 1 µM | remaining signal | 100% | C#Cc1cnc(Nc2ccnc(CO)c2)nc1Nc1ccccc1S(C)(=O)=NC#N (stereo not drawn)
binding, competition with immobilised ligand | 0.5 µM | remaining binding | 98% | CCCCC(=O)Nc1ccc(-c2ccc3ncn(CCC)c(=O)c3c2)cn1
enzyme activity, inhibitor | 1 µM | activity vs control | 100% | CC(C)S(=O)(=O)c1ccc2nccc(Nc3ccc4sc(C5CCCC5)nc4c3)c2c1
